Test results: ChEMBL document CHEMBL4715736, “Identification of anticancer agents based on the thieno[2,3-b]pyridine and 1H-pyrazole molecular scaffolds” (2016)

What was measured:
Type in all cases: functional
Conditions in all cases: read-out: Activity
SNB-75 = assay: Growth inhibition of human SNB-75 cells assessed as cell growth at 10 uM incubated for 48 hrs by sulforhodamine B assay relative to control
In short: (§1)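 Run by the NCI Developmental Therapeutics Program as part of its 60-line human tumour panel. Each compound tested at a single 10 µM dose. Growth expressed as % relative to untreated control cells (100%).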

M14 = assay: Growth inhibition of human M14 cells assessed as cell growth at 10 uM incubated for 48 hrs by sulforhodamine B assay relative to control
In short: (§2)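 Submitted to the NCI Developmental Therapeutics Program for the NCI60 human tumour cell line panel. First screen at a single 10 µM concentration. Read-out is growth relative to untreated control cells set at 100%.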

UACC-62 = assay: Growth inhibition of human UACC-62 cells assessed as cell growth at 10 uM incubated for 48 hrs by sulforhodamine B assay relative to control; in short: as §1
HCT-15 = assay: Growth inhibition of human HCT-15 cells assessed as cell growth at 10 uM incubated for 48 hrs by sulforhodamine B assay relative to control; in short: as §2
CAKI-1 = assay: Growth inhibition of human CAKI-1 cells assessed as cell growth at 10 uM incubated for 48 hrs by sulforhodamine B assay relative to control
In short: (§3)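 NCI Developmental Therapeutics Program NCI60 panel. Compounds that were active in the 10 µM one-dose screen went on to dose–response testing. Growth at each concentration is expressed relative to untreated control (100%). GI50 (concentration giving 50% of maximal inhibition of proliferation) and TGI (concentration giving total growth inhibition) were derived from the curves.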

HT-29 = assay: Growth inhibition of human HT-29 cells assessed as cell growth at 10 uM incubated for 48 hrs by sulforhodamine B assay relative to control; in short: as §2
OVCAR-8 = assay: Growth inhibition of human OVCAR-8 cells assessed as cell growth at 10 uM incubated for 48 hrs by sulforhodamine B assay relative to control; in short: as §1
SNB-19 = assay: Growth inhibition of human SNB-19 cells assessed as cell growth at 10 uM incubated for 48 hrs by sulforhodamine B assay relative to control; in short: as §1
TK-10 = assay: Growth inhibition of human TK-10 cells assessed as cell growth at 10 uM incubated for 48 hrs by sulforhodamine B assay relative to control; in short: as §1
NCI-H23 = assay: Growth inhibition of human NCI-H23 cells assessed as cell growth at 10 uM incubated for 48 hrs by sulforhodamine B assay relative to control; in short: as §2
NCI-H522 = assay: Growth inhibition of human NCI-H522 cells assessed as cell growth at 10 uM incubated for 48 hrs by sulforhodamine B assay relative to control; in short: as §2
MDA-MB-231 = assay: Growth inhibition of human MDA-MB-231 cells assessed as cell growth at 10 uM incubated for 48 hrs by sulforhodamine B assay relative to control; in short: as §2
SK-OV-3 = assay: Growth inhibition of human SK-OV-3 cells assessed as cell growth at 10 uM incubated for 48 hrs by sulforhodamine B assay relative to control; in short: as §1
UACC-257 = assay: Growth inhibition of human UACC-257 cells assessed as cell growth at 10 uM incubated for 48 hrs by sulforhodamine B assay relative to control; in short: as §1
U-251 = assay: Growth inhibition of human U-251 cells assessed as cell growth at 10 uM incubated for 48 hrs by sulforhodamine B assay relative to control; in short: as §1
A498 = assay: Growth inhibition of human A498 cells assessed as cell growth at 10 uM incubated for 48 hrs by sulforhodamine B assay relative to control; in short: as §3
CCRF-CEM = assay: Growth inhibition of human CCRF-CEM cells assessed as cell growth at 10 uM incubated for 48 hrs by sulforhodamine B assay relative to control; in short: as §3
COLO 205 = assay: Growth inhibition of human COLO 205 cells assessed as cell growth at 10 uM incubated for 48 hrs by sulforhodamine B assay relative to control; in short: as §3
A549 = assay: Growth inhibition of human A549/ATCC cells assessed as cell growth at 10 uM incubated for 48 hrs by sulforhodamine B assay relative to control; in short: as §3
HOP-62 = assay: Growth inhibition of human HOP-62 cells assessed as cell growth at 10 uM incubated for 48 hrs by sulforhodamine B assay relative to control; in short: as §2
SK-MEL-2 = assay: Growth inhibition of human SK-MEL-2 cells assessed as cell growth at 10 uM incubated for 48 hrs by sulforhodamine B assay relative to control; in short: as §1
BT-549 = assay: Growth inhibition of human BT-549 cells assessed as cell growth at 10 uM incubated for 48 hrs by sulforhodamine B assay relative to control
In short: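 NCI Developmental Therapeutics Program NCI60 human tumour cell line panel, one-dose primary screen with every compound at 10 µM. Growth is expressed as % of untreated control cells (100%).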

HOP-92 = assay: Growth inhibition of human HOP-92 cells assessed as cell growth at 10 uM incubated for 48 hrs by sulforhodamine B assay relative to control; in short: as §2
K562 = assay: Growth inhibition of human K562 cells assessed as cell growth at 10 uM incubated for 48 hrs by sulforhodamine B assay relative to control; in short: as §2
SF-268 = assay: Growth inhibition of human SF-268 cells assessed as cell growth at 10 uM incubated for 48 hrs by sulforhodamine B assay relative to control; in short: as §1
IGROV-1 = assay: Growth inhibition of human IGROV-1 cells assessed as cell growth at 10 uM incubated for 48 hrs by sulforhodamine B assay relative to control; in short: as §2

Cc1ccc(S(=O)(=O)n2ccc(-c3ccc(OCCCF)cc3)n2)cc1
growth at 10 µM (SNB-75): 78.3%
growth at 10 µM (M14): 94.7%
growth at 10 µM (UACC-62): 63.9%
growth at 10 µM (HCT-15): 93.5%
growth at 10 µM (CAKI-1): 63.8%
growth at 10 µM (HT-29): 86.4%
growth at 10 µM (OVCAR-8): 87.7%
growth at 10 µM (SNB-19): 91.7%
growth at 10 µM (TK-10): 62.8%
growth at 10 µM (NCI-H23): 78.7%
growth at 10 µM (NCI-H522): 69.5%
growth at 10 µM (MDA-MB-231): 93.9%
growth at 10 µM (SK-OV-3): 107%
growth at 10 µM (UACC-257): 80%
growth at 10 µM (U-251): 85%
growth at 10 µM (A498): 77%
growth at 10 µM (CCRF-CEM): 75.6%
growth at 10 µM (COLO 205): 101%
growth at 10 µM (A549): 78.8%
growth at 10 µM (HOP-62): 108%
growth at 10 µM (SK-MEL-2): 87.2%
growth at 10 µM (BT-549): 99.9%
growth at 10 µM (HOP-92): 71.8%
growth at 10 µM (K562): 55.4%
growth at 10 µM (SF-268): 103%
growth at 10 µM (IGROV-1): 92.5%

O=S(=O)(c1ccccc1)n1ccc(-c2ccc3c(c2)CCO3)n1
growth at 10 µM (SNB-75): 76.2%
growth at 10 µM (M14): 101%
growth at 10 µM (UACC-62): 73.1%
growth at 10 µM (HCT-15): 92.8%
growth at 10 µM (CAKI-1): 75.3%
growth at 10 µM (HT-29): 92.8%
growth at 10 µM (OVCAR-8): 84%
growth at 10 µM (SNB-19): 83.4%
growth at 10 µM (TK-10): 76.2%
growth at 10 µM (NCI-H23): 78.4%
growth at 10 µM (NCI-H522): 61.7%
growth at 10 µM (MDA-MB-231): 82.9%
growth at 10 µM (SK-OV-3): 104%
growth at 10 µM (UACC-257): 79.9%
growth at 10 µM (U-251): 73.6%
growth at 10 µM (A498): 71.2%
growth at 10 µM (CCRF-CEM): 76.7%
growth at 10 µM (COLO 205): 96.9%
growth at 10 µM (A549): 78.8%
growth at 10 µM (HOP-62): 98.8%
growth at 10 µM (SK-MEL-2): 86.5%
growth at 10 µM (BT-549): 96%
growth at 10 µM (HOP-92): 41.8%
growth at 10 µM (K562): 56%
growth at 10 µM (SF-268): 92.8%
growth at 10 µM (IGROV-1): 75.7%

O=S(=O)(c1ccc(Br)cc1)n1ccc(-c2ccc(OCCCF)cc2)n1
growth at 10 µM (SNB-75): 84.5%
growth at 10 µM (M14): 97.1%
growth at 10 µM (UACC-62): 59.9%
growth at 10 µM (HCT-15): 86.4%
growth at 10 µM (CAKI-1): 79.3%
growth at 10 µM (HT-29): 89.4%
growth at 10 µM (OVCAR-8): 95.1%
growth at 10 µM (SNB-19): 95.5%
growth at 10 µM (TK-10): 70.8%
growth at 10 µM (NCI-H23): 80.3%
growth at 10 µM (NCI-H522): 79.4%
growth at 10 µM (MDA-MB-231): 101%
growth at 10 µM (SK-OV-3): 106%
growth at 10 µM (UACC-257): 77.9%
growth at 10 µM (U-251): 90.7%
growth at 10 µM (A498): 91.1%
growth at 10 µM (CCRF-CEM): 92.3%
growth at 10 µM (COLO 205): 102%
growth at 10 µM (A549): 75.7%
growth at 10 µM (HOP-62): 118%
growth at 10 µM (SK-MEL-2): 96.4%
growth at 10 µM (BT-549): 110%
growth at 10 µM (HOP-92): 74.1%
growth at 10 µM (K562): 55.6%
growth at 10 µM (SF-268): 98.5%
growth at 10 µM (IGROV-1): 89%
